Experimental findings from ChEMBL document CHEMBL3813658, “Texas Native Plants Yield Compounds with Cytotoxic Activities against Prostate Cancer Cells” (J Nat Prod, 2016) are described below.

Structures are written as SMILES. Activity calls are given as the source filed them. The calls are words filed in the database; no cut-off is given here.

For assay [1], the system named is DU-145. The experiment in a line: Disruption of mitotic spindle in human DU145 cells assessed as elongated and curved morphology at 2 times antiproliferative IC50 after 16 to 18 hrs by DAPI staining based immunofluorescence microscopy. The assay is classed as functional, cell-based. In short, it runs like this: (§1)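 Cells fixed in ice-cold methanol, then stained with anti-β-tubulin and FITC secondary antibody; DNA stained with DAPI. Spindle morphology, metaphase DNA alignment and interphase microtubules assessed by fluorescence microscopy.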

Assay [2] has as its system DU-145. The assay is described as follows: Ratio of IC50 for human PC3 cells to IC50 for human DU145 cells. The assay is classed as functional.
Assay [3] can be described thus: Cell cycle arrest in human DU145 cells assessed as accumulation at G0/G1 phase at 5 times antiproliferative IC50 after 16 to 23 hrs by propidium iodide staining based flow cytometry (reference value: 50.4 +/- […]%). The assay is classed as functional. The following applies: DU-145.
Assay [4] in a line: Antiproliferative activity against human PC3 cells after 48 hrs by sulforhodamine B assay. The assay is classed as functional, cell-based. As to conditions: PC-3, 48 h. (In SRB staining, fixed cells bind dye roughly in proportion to their protein.)
Assay [5] can be described thus: Cell cycle arrest in human DU145 cells assessed as accumulation at S phase at 5 times antiproliferative IC50 after 16 to 23 hrs by propidium iodide staining based flow cytometry (reference value: 27.8 +/- 1%). The assay is classed as functional. As to conditions: DU-145. The gist of the method: (§2)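 Cells harvested on ice, stained with Krishan's reagent (propidium iodide), and DNA content read by flow cytometry. Phase percentages derived from DNA histograms. n = 2–3 per compound, n = 5 for vehicle; error bars are SEM.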
(A flow cytometer gives signals particle by particle.)

Assay [6] is described as follows: Antiproliferative activity against human DU145 cells after 48 hrs by sulforhodamine B assay. The class given is functional, cell-based. As to conditions: DU-145, 48 h. The gist of the method:
(§3)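 Sulforhodamine B assay. DU 145 cells in IMEM/10% FBS and PC-3 cells in RPMI-1640/10% FBS, both kept at 37 °C with 5% CO2, seeded at predetermined densities and left to adhere overnight. Cells exposed 48 h to a concentration range or DMSO vehicle, then TCA-fixed and SRB-stained. Bound dye dissolved in Tris and read at 560 nm.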

Assay [7] can be described thus: Cell cycle arrest in human DU145 cells assessed as accumulation at G2/M phase at 5 times antiproliferative IC50 after 16 to 23 hrs by propidium iodide staining based flow cytometry (reference value: 21.8 +/- 1.5%). The class given is functional. As to conditions: DU-145. In short, it runs like this:
as §2

Assay [8] has as its target T1, Tubulin (Sus scrofa) (UniProt P02554+P02550). The assay is described as follows: Induction of porcine brain tubulin polymerization at 2 uM incubated for 1 hr by turbidimetric assay. The gist of the method: (§4)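 Purified porcine brain tubulin (2 mg/mL) in GPEM buffer with 1 mM GTP, polymerized for 1 h at 37 °C with 1% DMSO vehicle or compound at 2 or 20 μM. Turbidity followed as absorbance at 340 nm; initial rate and total polymer assessed.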

Assay [9] is described as follows: Cytotoxicity against human DU145 cells assessed as reduction in cell density at 61.7 uM after 48 hrs by sulforhodamine B assay relative to control. The assay is classed as functional. As to conditions: DU-145, 48 h. In short, it runs like this: as §3
The target of assay [10] is T1, Tubulin (Sus scrofa). The assay is described as follows: Effect on total porcine brain tubulin polymer level at 20 uM incubated for 1 hr by turbidimetric assay. The gist of the method:
as §4

Assay [11] concerns DU-145. The experiment in a line: Disruption of mitotic spindle in human DU145 cells assessed as incorrect alignment of DNA at metaphase at 2 times antiproliferative IC50 after 16 to 18 hrs by DAPI staining based immunofluorescence microscopy. The assay is classed as functional, cell-based. The gist of the method:
as §1

Assay [12] is described as follows: (§5) Inhibition of colony formation in human DU145 cells at antiproliferative IC90 incubated for 4 hrs followed by compound washout measured after 7 to 9 days by crystal violet staining based clonogenic assay relative to control. The class given is functional, DU-145. The gist of the method: (§6)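 DU 145 cells plated at 150 per 60 mm plate and left to adhere about 24 h. Cells treated 4 h at the IC90 concentration, washed with fresh medium, then grown 7−9 days drug-free. Colonies stained with 0.5% crystal violet in 20% methanol, counted by imaging, and compared with vehicle-treated controls.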

The target in assay [13] is T1, Tubulin (Sus scrofa). The experiment in a line: Induction of porcine brain tubulin polymerization at 20 uM incubated for 1 hr by turbidimetric assay. In short, it runs like this: as §4
A short description of assay [14]: Cytotoxicity against human PC3 cells assessed as reduction in cell density at 61.7 uM after 48 hrs by sulforhodamine B assay relative to control. The class given is functional. As to conditions: PC-3, 48 h. The gist of the method:
as §3

For assay [15], the target named is T2, Mitogen-activated protein kinase; ERK1/ERK2 (Homo sapiens) (UniProt P27361+P28482). The experiment in a line: Increase in ERK1/2 phosphorylation in human DU145 cells at antiproliferative IC90 after 2 to 18 hrs by Western blot analysis. The class given is cell-based. As to conditions: DU-145. The gist of the method:
(§7)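 Equal protein run on SDS-PAGE and blotted to membrane. Probed with phospho-p44/42 and total p44/42 antibodies (1:1000) and HRP secondaries (1:5000), then quantified by densitometry.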
(In general: A western blot detects proteins with antibodies after separation by electrophoresis.)

The test system of assay [16] is DU-145. The experiment in a line: Disruption of mitotic spindle in human DU145 cells assessed as incorrect alignment of DNA at metaphase at 5 times antiproliferative IC50 after 16 to 18 hrs by DAPI staining based immunofluorescence microscopy. The assay is classed as functional, cell-based. The gist of the method:
as §1

The target of assay [17] is T2, Mitogen-activated protein kinase; ERK1/ERK2 (Homo sapiens). The assay is described as follows: Activation of ERK1/2 in human DU145 cells assessed as increase in phosphorylation at Thr202/Tyr204 residue at antiproliferative IC90 after 4 hrs by fluorescence based intracellular signaling array method. The class given is cell-based. The following applies: DU-145. In short, it runs like this: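 PathScan intracellular signaling array with fluorescent read-out. DU 145 cells treated for 4 h; lysates made with cell extraction buffer plus protease inhibitors, as for Western blots. Phospho-Erk1/2 at Thr202/Tyr204 scored.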

Assay [18] in a line: Cytotoxicity against human PC3 cells assessed as reduction in cell density after 48 hrs by sulforhodamine B assay relative to control. The class given is functional, PC-3. The gist of the method: as §3
Assay [19] deals with DU-145. The assay is described as follows: Disruption of mitotic spindle in human DU145 cells assessed as elongated and curved morphology at 5 times antiproliferative IC50 after 16 to 18 hrs by DAPI staining based immunofluorescence microscopy. The class given is functional, cell-based. In short, it runs like this: as §1
Assay [20] in a line: Cytotoxicity against human DU145 cells assessed as reduction in cell density after 48 hrs by sulforhodamine B assay relative to control. The class given is functional, DU-145. The gist of the method:
as §3

A short description of assay [21]: Cytotoxicity against human PC3 cells assessed as reduction in cell density at 12.5 uM after 48 hrs by sulforhodamine B assay relative to control. The class given is functional. The following applies: PC-3, 48 h. In short, it runs like this:
as §3

Assay [22] can be described thus: Cytotoxicity against human DU145 cells assessed as reduction in cell density at 12.5 uM after 48 hrs by sulforhodamine B assay relative to control. The assay is classed as functional. The following applies: DU-145, 48 h. In short, it runs like this:
as §3

Assay [23] relates to DU-145. The description is as §5. The assay is classed as functional. In short, it runs like this:
as §6

For assay [24], the system named is DU-145. The assay is described as follows: Effect on interphase microtubule in human DU145 cells at 5 times antiproliferative IC50 after 16 to 18 hrs by DAPI staining based immunofluorescence microscopy. The class given is functional, cell-based. The gist of the method: as §1
Assay [25] in a line: Cytotoxicity against human DU145 cells assessed as reduction in cell density at 61.3 uM after 48 hrs by sulforhodamine B assay relative to control. The class given is functional. As to conditions: DU-145, 48 h. In short, it runs like this:
as §3

Assay [26] deals with T2, Mitogen-activated protein kinase; ERK1/ERK2 (Homo sapiens). The assay is described as follows: Increase in ERK1/2 phosphorylation in human DU145 cells at antiproliferative IC90 up to 2 hrs by Western blot analysis. The class given is cell-based. The following applies: DU-145. The gist of the method: as §7

T2 sequence (P27361 whole entry, looked up): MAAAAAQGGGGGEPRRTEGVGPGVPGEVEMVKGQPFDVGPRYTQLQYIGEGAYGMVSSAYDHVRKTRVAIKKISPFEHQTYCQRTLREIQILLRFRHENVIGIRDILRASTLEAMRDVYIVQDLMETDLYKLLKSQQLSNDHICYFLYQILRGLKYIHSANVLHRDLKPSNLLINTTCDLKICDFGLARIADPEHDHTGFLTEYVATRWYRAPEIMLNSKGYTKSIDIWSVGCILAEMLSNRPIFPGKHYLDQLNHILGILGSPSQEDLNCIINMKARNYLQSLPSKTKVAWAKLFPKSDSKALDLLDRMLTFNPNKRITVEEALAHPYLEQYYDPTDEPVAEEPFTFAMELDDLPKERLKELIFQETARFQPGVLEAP
T2 sequence (P28482 whole entry, looked up): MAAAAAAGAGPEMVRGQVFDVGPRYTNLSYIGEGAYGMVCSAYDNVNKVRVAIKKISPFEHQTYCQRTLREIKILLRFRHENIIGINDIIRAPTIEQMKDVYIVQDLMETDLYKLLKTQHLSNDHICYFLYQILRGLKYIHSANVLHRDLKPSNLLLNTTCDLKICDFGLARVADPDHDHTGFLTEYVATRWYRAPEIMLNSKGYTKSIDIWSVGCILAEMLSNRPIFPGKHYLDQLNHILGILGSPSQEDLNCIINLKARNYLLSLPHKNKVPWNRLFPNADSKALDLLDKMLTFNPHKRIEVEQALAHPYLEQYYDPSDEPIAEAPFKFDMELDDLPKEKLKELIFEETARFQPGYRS
T1 sequence (P02550 whole entry, looked up): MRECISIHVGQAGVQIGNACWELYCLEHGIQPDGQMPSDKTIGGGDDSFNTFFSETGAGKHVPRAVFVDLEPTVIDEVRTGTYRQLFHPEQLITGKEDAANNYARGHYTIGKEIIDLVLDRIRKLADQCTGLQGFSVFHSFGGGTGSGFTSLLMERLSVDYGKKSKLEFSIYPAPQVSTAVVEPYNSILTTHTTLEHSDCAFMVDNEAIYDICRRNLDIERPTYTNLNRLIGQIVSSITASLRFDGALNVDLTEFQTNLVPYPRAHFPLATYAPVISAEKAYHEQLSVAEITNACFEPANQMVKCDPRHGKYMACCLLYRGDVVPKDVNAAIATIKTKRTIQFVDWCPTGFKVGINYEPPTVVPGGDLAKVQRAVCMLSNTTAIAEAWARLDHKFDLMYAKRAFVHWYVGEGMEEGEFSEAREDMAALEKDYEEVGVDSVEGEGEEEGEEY
T1 sequence (P02554 whole entry, looked up): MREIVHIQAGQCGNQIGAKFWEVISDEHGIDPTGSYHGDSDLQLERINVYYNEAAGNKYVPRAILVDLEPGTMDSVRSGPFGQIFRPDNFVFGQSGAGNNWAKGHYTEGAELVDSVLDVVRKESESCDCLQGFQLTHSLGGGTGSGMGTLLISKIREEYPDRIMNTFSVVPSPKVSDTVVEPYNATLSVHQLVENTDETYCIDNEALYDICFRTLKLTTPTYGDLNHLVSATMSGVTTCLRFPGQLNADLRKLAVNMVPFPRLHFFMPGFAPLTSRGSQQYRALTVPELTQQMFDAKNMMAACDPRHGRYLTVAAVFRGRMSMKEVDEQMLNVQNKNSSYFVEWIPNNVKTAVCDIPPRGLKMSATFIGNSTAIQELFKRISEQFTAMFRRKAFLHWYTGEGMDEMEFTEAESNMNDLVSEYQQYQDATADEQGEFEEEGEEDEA

By IC50 is commonly meant the concentration that gives 50% inhibition. Higher therefore signals lower potency. Broadly, the inhibition is the change of the read-out against control, counted positive when it falls. As for `C=C(C)C(O)Cc1c(O)ccc(C(=O)/C=C/c2ccccc2)c1O` (stereo not drawn), the result in assay [1], in assay [11] and in assay [13] was Active. Besides, in assay [2], the Ratio IC50 was determined as 1.6. Besides, the Activity in assay [3] was 37.8%; in assay [5], 28.8%; in assay [7], 33.4%. For the same compound, the IC50 in assay [4] came out at 11 µM; in assay [6], 7 µM. Besides, the result in [8] and in [10] was inactive. For the same compound, the inhibition at 61.7 µM in assay [9] and in assay [14] was 84% throughout. Besides, the “inhibition (INH)” value in assay [12] was found to be 44%.

Take `CC(=O)O[C@H]1C(=O)[C@@]2(C)[C@H]([C@H](OC(=O)c3ccccc3)[C@]3(O)C[C@H](OC(=O)[C@H](O)[C@@H](NC(=O)c4ccccc4)c4ccccc4)C(C)=C1C3(C)C)[C@]1(OC(C)=O)CO[C@@H]1C[C@@H]2O` [PACLITAXEL]: inhibition in assay [6] was half-maximal at 0.0038 µM (IC50).

In the case of `C=C1C(=O)O[C@H]2C/C(COC(=O)C(C)C)=C/CC[C@]3(C)O[C@H]3[C@@H](O)[C@H]12`, the Ratio IC50 in [2] amounted to 2.8. Moreover, the Activity in [3] was 34.4%; in assay [5], 31.2%; in [7], 34.5%. The outcome in assay [15], in [16], in assay [17] and in assay [19] was Active. For the same compound, the concentration for half-maximal inhibition (IC50) turned out to be 4.7 µM in assay [4] and 1.7 µM in assay [6]. The “inhibition (INH)” value is reported as 30% in assay [18], 42% in assay [12] and 20% in assay [20]. The result in assay [8] and in assay [13] was inactive.

As for `CC(C)[C@@H]1CC[C@@]2(C)CCC[C@@](C)(O)[C@@H]2[C@@H]1OC(=O)/C=C/c1ccc(O)cc1`, the Ratio IC50 in assay [2] is 0.77. The Activity in assay [3] turned out to be 51.5%; in [5] it was 24.9%; in [7], 23.5%. The outcome in [15], in assay [19] and in assay [24] was inactive. In addition, the half-inhibitory concentration (IC50) in assay [4] came to 4 µM; in assay [6] it was 5.2 µM. The inhibition at 12.5 µM in assay [21] and in assay [22] was 84% in each case. Further, the result in assay [17] was Active. For the same compound, the inhibition result in assay [23] was “inactive”.

On to `CC(C)(O)C(O)Cc1c(O)ccc(C(=O)/C=C/c2ccccc2)c1O` (stereo not drawn), for which, in [2], the “Ratio IC50” value is on record as 1.4. For the same compound, the 50% inhibitory concentration (IC50) in [4] is 35 µM; in assay [6], 25.5 µM. The inhibition at 61.3 µM in assay [25] came to 46%.

`C=C(C)C(=O)O[C@H]1C/C(C=O)=C\CC/C(C)=C/[C@H]2OC(=O)C(=C)[C@H]12`: in assay [2], the Ratio IC50 was determined as 1.7. In addition, the Activity in assay [3] worked out at 46.4%; in assay [5], 27.2%; in assay [7], 26.4%. Also, the result in assay [15], in assay [8] and in assay [13] was inactive. In addition, the result in assay [16], in assay [17], in assay [26] and in [19] was Active. Further, the IC50 stood at 3 µM in [4] and 1.8 µM in assay [6]. Moreover, the “inhibition (INH)” value is 20% in assay [18], 98% in assay [12] and 20% in assay [20].

As for `C=C(C)C(=O)OC/C1=C\CC[C@]2(C)O[C@H]2[C@@H](O)[C@@H]2C(=C)C(=O)O[C@H]2C1`, the Ratio IC50 in assay [2] amounted to 3.2. The Activity came to 32.8% in assay [3], 32.7% in assay [5] and 34.5% in [7]. Moreover, the result in [16], in [17], in assay [26] and in assay [19] was Active. Further, the results for the half-maximal inhibitory concentration (IC50) in [4] and in assay [6] were 12 µM and 3.7 µM, respectively. The figures for the “inhibition (INH)” value in assay [18], in assay [12] and in assay [20] were 30%, 23% and 20%, respectively. Moreover, the outcome in assay [8] and in assay [13] was inactive.
